Experimental data: ChEMBL document CHEMBL5712071, “BET bromodomain protein inhibition is a therapeutic option for medulloblastoma” (Oncotarget, 2013)
The source made the active and inactive calls. The calls are words filed in the database; no cut-off is given here.

How the values were obtained:
[1] = system: Daoy; assay: Anti-proliferative activity against human Daoy cells assessed as reduction in cell viability incubated for 120 hrs by MTT assay; type: functional, cell-based
Procedure, shortened: (§1)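 Cells seeded in triplicate at 2 × 10^3 per well and allowed to adhere for 24h. JQ1 was given as serial dilutions in full medium, 1nM-6µM, from a 10 mM DMSO stock. Viability was read by MTT at each time point and IC50 derived from dose-response curves. Culture media were RPMI 1640/10% FCS for HD-MB3 (plus 1% NEAA), ONS-76, Daoy and UW-228, and EMEM/10% FCS for D-283 and D-341.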

[2] = system: HD-MB03; assay: Anti-proliferative activity against human HD-MB03 cells assessed as reduction in cell viability incubated for 72 hrs by MTT assay; type: functional, cell-based; settings: HD-MB03, 72 h; procedure, shortened: as §1
[3] = system: ONS-76; assay: Anti-proliferative activity against human ONS-76 cells assessed as reduction in cell viability incubated for 48 hrs by MTT assay; type: functional, cell-based; settings: ONS-76, 48 h; procedure, shortened: as §1
[4] = system: ONS-76; assay: Anti-proliferative activity against human ONS-76 cells assessed as reduction in cell viability incubated for 120 hrs by MTT assay; type: functional, cell-based; settings: ONS-76, 120 h; procedure, shortened: as §1
[5] = system: Daoy; assay: Anti-proliferative activity against human Daoy cells assessed as reduction in cell viability incubated for 48 hrs by MTT assay; type: functional, cell-based; procedure, shortened: as §1
[6] = system: Daoy; assay: Anti-proliferative activity against human Daoy cells assessed as reduction in cell viability incubated for 96 hrs by MTT assay; type: functional, cell-based; procedure, shortened: as §1
[7] = system: UW228; assay: Anti-proliferative activity against human UW228 cells assessed as reduction in cell viability incubated for 48 hrs by MTT assay; type: functional, cell-based; settings: UW228, 48 h; procedure, shortened: as §1
[8] = system: D341 cell line; assay: Anti-proliferative activity against human D341 cells assessed as reduction in cell viability incubated for 120 hrs by MTT assay; type: functional, cell-based; settings: D341, 120 h; procedure, shortened: as §1
[9] = system: D283 Med; assay: Anti-proliferative activity against human D283 cells assessed as reduction in cell viability incubated for 48 hrs by MTT assay; type: functional, cell-based; procedure, shortened: as §1
[10] = system: D283 Med; assay: Anti-proliferative activity against human D283 cells assessed as reduction in cell viability incubated for 72 hrs by MTT assay; type: functional, cell-based; procedure, shortened: as §1
[11] = system: D283 Med; assay: Anti-proliferative activity against human D283 cells assessed as reduction in cell viability incubated for 120 hrs by MTT assay; type: functional, cell-based; procedure, shortened: as §1
[12] = system: D283 Med; assay: Induction of apoptosis in human D283 cells assessed as increase in population of cells in sub-G1 phase at 500 nM incubated for 72 hrs by ELISA; type: functional, cell-based
[13] = system: UW228; assay: Induction of apoptosis in human UW228 cells assessed as increase in population of cells in sub-G1 phase at 500 nM incubated for 72 hrs by ELISA; type: functional, cell-based
Procedure, shortened: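 Cell death ELISA on ONS-76 or UW-228 cells seeded 2 × 10^3 per well in triplicate and allowed 24h to adhere. Treated with 500 nM JQ1 or DMSO for 72h, then apoptotic cell death measured by Cell Death Detection ELISA per kit protocol. Experiments repeated at least 3 times.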

[14] = system: D283 Med; assay: Induction of apoptosis in human D283 cells assessed as increase in population of cells in G1 phase at 500 nM incubated for 72 hrs by ELISA; type: functional, cell-based
[15] = system: HD-MB03; assay: Induction of apoptosis in human HD-MB03 cells assessed as increase in population of cells in G1 phase at 500 nM incubated for 72 hrs by ELISA; type: functional, cell-based
[16] = system: ONS-76; assay: Induction of apoptosis in human ONS-76 cells assessed as increase in population of cells in sub-G1 phase at 500 nM incubated for 72 hrs by flow cytometry; type: functional, cell-based
Procedure, shortened: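 PI flow cytometry: cells seeded in triplicate, adhered 24h, then exposed to 500 nM JQ1 or DMSO control (methods give 48h culture, legend gives 72h). Harvested by trypsin, washed 3 times in PBS, stained with propidium iodide 15 min, DNA content read by flow cytometry. Sub-G1 fraction taken as apoptotic. Experiments repeated at least 3 times.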

[17] = system: HD-MB03; assay: Antiproliferative activity against human HD-MB03 cells at 500 nM incubated for 72 hrs by BrdU ELISA method; type: functional, cell-based
Procedure, shortened: (§2)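 Cells seeded in triplicate at 2 × 10^3 per well with 24h adherence, then treated with 500 nM JQ1 or DMSO control for 72h. Proliferation was measured by BrdU incorporation ELISA. Experiments were run independently at least 3 times.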

[18] = system: ONS-76; assay: Antiproliferative activity against human ONS-76 cells at 500 nM incubated for 72 hrs by BrdU ELISA method; type: functional, cell-based; procedure, shortened: as §2
[19] = system: D341 cell line; assay: Antiproliferative activity against human D341 cells at 500 nM incubated for 72 hrs by BrdU ELISA method; type: functional, cell-based; procedure, shortened: as §2
[20] = system: HD-MB03; assay: Antitumor activity against human HD-MB03 cells xenografted in female athymic (nu/nu) mouse assessed as increase in mouse survival time at 50 mg/kg, ip for 28 days relative to untreated control; type: functional, organism-based; settings: time 28.0 day
Procedure, shortened: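 Female athymic nu/nu mice, 4 weeks old, received 2 × 10^7 HD-MB3 cells in Matrigel subcutaneously in the left flank. At 150–200 mm3 they were randomised, n=7 per group, to JQ1 50 mg/kg ip daily or vehicle for 28 days or until tumours exceeded 1000 mm3. Calipers were used, with volume = (breadth × length × height)/2. Time to 1000 mm3 was analysed by Kaplan-Meier.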

[21] = system: HD-MB03; assay: Induction of apoptosis in female athymic (nu/nu) mouse xenografted with human HD-MB03 cells as increase in expression of cleaved caspase 3 in tumor at 50 mg/kg, ip administered at 0, 12, 24 and 36 hrs over 2-day course by immunohistochemistry; type: functional, organism-based
Procedure, shortened: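 Nu/nu mice bearing subcutaneous HD-MB3 tumours received JQ1 50 mg/kg ip or DMSO at 0, 12, 24 and 36 h and were killed 4 h after the last dose, 3 tumours per group. Formalin-fixed 5µm sections underwent pH 6.0 antigen retrieval for 20 min at 100°C, then cleaved caspase 3 immunostaining (1:200) with quantification of positive cells.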

[22] = system: Mus musculus; assay: […] of cell proliferation in female athymic (nu/nu) mouse xenografted with human HD-MB03 cells as reduction in number of proliferating cells in tumor at 50 mg/kg, ip administered at 0, 12, 24 and 36 hrs over 2-day course by immunostaining and hematoxylin-eosin staining; type: functional, organism-based
Procedure, shortened: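 HD-MB3 cells in Matrigel (2 × 10^7) injected subcutaneously into the left flank of 4-week-old female nu/nu mice. Given JQ1 50 mg/kg i.p. or DMSO vehicle at 0, 12, 24 and 36h; killed 4h after the last dose. Fixed 5 µm tumour sections underwent pH 6.0 retrieval and Ki67 (1:25) immunostaining with H&E; positive cells quantified, 3 tumours per group.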

[23] = target: Bromodomain-containing protein 4 (Homo sapiens) (UniProt O60885); settings: ONS-76, dose 500.0 nM, time 24.0 hrs
[24] = target: Bromodomain-containing protein 4 (Homo sapiens) (UniProt O60885); settings: Daoy, dose 500.0 nM, time 24.0 hrs
[25] = target: Bromodomain-containing protein 4 (Homo sapiens) (UniProt O60885); settings: UW228, dose 500.0 nM, time 24.0 hrs
[26] = target: Bromodomain-containing protein 4 (Homo sapiens) (UniProt O60885); settings: D341 cell line, dose 500.0 nM, time 72.0 hrs

SMILES: Cc1sc2c(c1C)C(c1ccc(Cl)cc1)=N[C@@H](CC(=O)OC(C)(C)C)c1nnc(C)n1-2
- IC50 [1]: 544 nM
- IC50 [2]: 78 nM
- IC50 [3]: 172 nM
- IC50 [4]: 123 nM
- IC50 [5]: > 1000 nM
- IC50 [6]: > 1000 nM
- IC50 [7]: > 1000 nM
- IC50 [8]: 269 nM
- IC50 [9]: > 1000 nM
- IC50 [10]: 477 nM
- IC50 [11]: 316 nM
- Activity [12]: Active
- Activity [13]: Active
- Activity [14]: Active
- Activity [15]: Active
- Activity [16]: Active
- Activity [17]: Active
- Activity [18]: Active
- Activity [19]: Active
- Activity [20]: Active
- Activity [21]: Active
- Activity [22]: Active
- inhibition [23]: Active
- inhibition [24]: Active
- inhibition [25]: Active
- inhibition [26]: Active
